Results on 27 compounds are retold here after ChEMBL document CHEMBL1131497, “Discovery of 1-(4-fluorophenyl)-(3R)-[3-(4-fluorophenyl)-(3S)-hydroxypropyl]-(4S)-(4 -hydroxyphenyl)-2-azetidinone (SCH 58235): a designed, potent, orally active inhibitor of cholesterol absorption” (J Med Chem, 1998).

Data set [1] deals with Cricetinae gen. sp. Put plainly: Evaluated for its ability to reduce liver cholesterol esters(LCE) in cholesterol-fed hamsters. Format: functional, Cricetulus griseus. The method, boiled down:
(§1)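 Hamsters were fed a 0.5% cholesterol diet for 7 days with once-daily oral gavage dosing in 0.2 mL corn oil. Controls got the same diet and vehicle without drug. Livers were collected on day 7 and neutral lipids extracted. Cholesteryl ester content was measured by HPLC. Results are given as percent change in hepatic cholesteryl ester versus cholesterol-fed controls, or as ED50 in mg/kg/day.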

Data set [2] in a line: Percent negation of rise in total serum cholesterol relative to control-fed 0.5% cholesterol for 7 days, At a dose of 0.1 mg/kg/day. Format: ADME, organism-based. Conditions: in vivo, 168 h. The method, boiled down:
(§2)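 Serum total cholesterol was measured in hamsters given 0.5% dietary cholesterol for 7 days with daily oral gavage dosing (0.2 mL corn oil vehicle). Controls were cholesterol-fed animals receiving vehicle without drug. Results are expressed as percent negation of the diet-induced rise in serum total cholesterol relative to these controls.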

Data set [3] is described as follows: Percent negation of rise in total serum cholesterol relative to control-fed 0.5% cholesterol for 7 days, At a dose of 0.3 mg/kg/day. Particulars: in vivo, 168 h. Format: ADME, organism-based. An outline of the steps: as §2
Data set [4] in a line: Percent negation of rise in total serum cholesterol relative to control-fed 0.5% cholesterol for 7 days, At a dose of 1 mg/kg/day. Format: ADME, organism-based. Conditions: in vivo, 168 h. The method, boiled down: as §2
Data set [5] can be described thus: Percent negation of rise in total serum cholesterol relative to control-fed 0.5% cholesterol for 7 days, at a dose of 0.03 mg/kg/day. Format: ADME, organism-based. Conditions: in vivo, 168 h. The method, boiled down:
as §2

A short description of data set [6]: The pharmacokinetics property percent negation of rise in liver cholesterol esters relative to control-fed 0.5% cholesterol for 7 days, At a dose of 0.03 mg/kg/day. Format: ADME, organism-based. Particulars: in vivo, 168 h. An outline of the steps:
as §1

A short description of data set [7]: The pharmacokinetics property percent negation of rise in liver cholesterol esters relative to control-fed 0.5% cholesterol for 7 days, At a dose of 0.1 mg/kg/day. Format: ADME, organism-based. Conditions: in vivo, 168 h. The method, boiled down:
as §1

The nature of data set [8]: The pharmacokinetics property percent negation of rise in liver cholesterol esters relative to control-fed 0.5% cholesterol for 7 days, At a dose of 0.3 mg/kg/day. Format: ADME, organism-based. Particulars: in vivo, 168 h. The method, boiled down:
as §1

Data set [9] is described as follows: The pharmacokinetics property percent negation of rise in liver cholesterol esters relative to control-fed 0.5% cholesterol for 7 days, At a dose of 1 mg/kg/day. Format: ADME, organism-based. Conditions: in vivo, 168 h. An outline of the steps:
as §1

Data set [10] in a line: The pharmacokinetics property percent negation of rise in liver cholesterol esters relative to control-fed 0.5% cholesterol for 7 days, At a dose of 3 mg/kg/day. Conditions: in vivo, 168 h. Format: ADME, organism-based. An outline of the steps:
as §1

The nature of data set [11]: Percent negation of rise in total serum cholesterol relative to control-fed 0.5% cholesterol for 7 days, At a dose of 3 mg/kg/day. Particulars: in vivo, 168 h. Format: ADME, organism-based. An outline of the steps: as §2
Data set [12] concerns Cricetinae gen. sp. Particulars: Cricetulus griseus; Liver; 10 mg/kg.
Data set [13] deals with Cricetinae gen. sp. Kind of data set: The compound was evaluated for its ability to reduce liver cholesterol esters(LCE) in cholesterol-fed hamsters; NE=no effect at 100 mg/kg. Format: functional, organism-based. Set-up: dose 100 mg/kg. Conditions: Cricetulus griseus. An outline of the steps: as §1
In data set [14] the test system is Cricetinae gen. sp. Kind of data set: The compound was evaluated for percent reduction of liver cholesterol esters(LCE) in cholesterol-fed hamsters at 10 mg/Kg/day. Format: functional, Cricetulus griseus. The method, boiled down: as §1
The nature of data set [15]: Percent negation of rise in total serum cholesterol relative to control-fed 0.5% cholesterol for 7 days, At a dose of 0.3 mg/kg/day; percent reduction was not statistically significant. Conditions: in vivo, 168 h. Format: ADME, organism-based. An outline of the steps:
as §2

Data set [16] can be described thus: Percent negation of rise in total serum cholesterol relative to control-fed 0.5% cholesterol for 7 days, At a dose of 1 mg/kg/day; percent reduction was not statistically significant. Format: ADME, organism-based. Particulars: in vivo, 168 h. The method, boiled down: as §2
Data set [17] is described as follows: The pharmacokinetics property percent negation of rise in liver cholesterol esters relative to control-fed 0.5% cholesterol for 7 days, At a dose of 0.3 mg/kg/day; percent reduction was not statistically significant. Format: ADME, organism-based. Conditions: in vivo, 168 h. An outline of the steps: as §1
Data set [18] concerns Cricetinae gen. sp. Put plainly: The compound was evaluated for percent reduction of liver cholesterol esters(LCE) in cholesterol-fed hamsters at 3 mg/kg/day. Format: functional, Cricetulus griseus. The method, boiled down:
as §1

The subject of data set [19] is Cricetinae gen. sp. Put plainly: The compound was evaluated for percent reduction of liver cholesterol esters(LCE) in cholesterol-fed hamsters at 2.5 mg/Kg/day. Format: functional, Cricetulus griseus. The method, boiled down:
as §1

Calls of active or inactive are those of the source. The calls are words filed in the database; no cut-off is given here.

One may read the ED50 as the dose that gives a 50% effect, or the effect in half of the subjects. In the data set on Cricetinae gen. sp. [1], `COc1ccc([C@@H]2[C@@H](CCC(=O)c3ccccc3)C(=O)N2c2ccc(OC)cc2)cc1` displayed a median effective dose (ED50) of 2 mg/kg/day. Turning to `O=C1[C@H](CC[C@H](O)c2ccc(F)cc2)[C@@H](c2ccc(O)cc2)N1c1ccc(F)cc1` [EZETIMIBE], the Negation is -37% in data set [2]; -72% in data set [3]; -100% in [4]; -23% in [5]; -39% in data set [6]; -87% in data set [7]. Moreover, the Negation is listed as -96% in data set [8], -100% in data set [9], -100% in [10] and -100% in data set [11]. Moreover, the 50% effect level in the data set with Cricetinae gen. sp. [1] (ED50) was put at a dose of 0.04 mg/kg/day. As to `CC(=O)Oc1ccc([C@@H]2[C@@H](CC[C@@H](OC(C)=O)c3ccc(F)cc3)C(=O)N2c2ccc(F)cc2)cc1`, in the data set with Cricetinae gen. sp. [1], the median effective dose (ED50) turned out to be 1.5 mg/kg/day. Regarding `CC1CC[C@@]2(OC1)O[C@H]1C[C@H]3[C@@H]4CC[C@H]5C[C@@H](O[C@@H]6O[C@@H](CO)[C@@H](O[C@@H]7O[C@@H](COC(=O)Nc8ccccc8F)[C@@H](OC(=O)Nc8ccccc8F)[C@H](O)[C@@H]7O)[C@H](O)[C@@H]6O)CC[C@]5(C)[C@H]4C(=O)C[C@]3(C)[C@H]1[C@@H]2C` (some centres not stated), in the data set on Cricetinae gen. sp. [1], it took a dose of 0.025 mg/kg/day to reach the 50% effect level (ED50).

Regarding `CC(=O)Oc1ccc([C@@H]2[C@@H](CC[C@H](OC(C)=O)c3ccc(F)cc3)C(=O)N2c2ccc(F)cc2)cc1`, in the data set on Cricetinae gen. sp. [1], the ED50 turned out to be 0.06 mg/kg/day.

For the compound `CC[C@H](C)C(=O)O[C@H]1C[C@@H](C)C=C2C=C[C@H](C)[C@H](CC[C@@H]3C[C@@H](O)CC(=O)O3)[C@H]21`, the ED50 result in the data set with Cricetinae gen. sp. [12] is “No effect”. In turn, `COc1ccc([C@@H]2[C@@H](CCCc3ccc(F)cc3)C(=O)N2c2ccc(F)cc2)cc1` gave a median effective dose (ED50) in the data set on Cricetinae gen. sp. [1] of 0.7 mg/kg/day. Turning to `Cc1ccc(C)c(OCCCC(C)(C)C(=O)O)c1`, in the data set on Cricetinae gen. sp. [13], the ED50 result was “inactive”.

As for `COc1ccc(N2C(=O)[C@H](CCCc3ccccc3)[C@H]2c2ccc(O)cc2)cc1`, in the data set with Cricetinae gen. sp. [1], it took a dose of 5 mg/kg/day to reach the 50% effect level (ED50). On the same count and under the same terms, the same measure for `O=C1[C@H](CC[C@H](O)c2ccc(F)cc2)[C@@H](c2ccc(OCc3ccccc3)cc2)N1c1ccc(F)cc1`: 0.1 mg/kg/day.

In the data set with Cricetinae gen. sp. [1], `COc1ccc([C@@H]2[C@@H](CC[C@H](O)c3ccccc3)C(=O)N2c2ccc(OC)cc2)cc1` yielded a median effective dose (ED50) of 0.9 mg/kg/day.

Take `COc1ccc(N2C(=O)[C@H](CCCc3ccc(O)cc3)[C@H]2c2ccc(O)cc2)cc1`: in the data set on Cricetinae gen. sp. [14], the Reduction was -64%. With `COc1ccc([C@@H]2[C@@H](CC[C@@H](O)c3ccccc3)C(=O)N2c2ccc(OC)cc2)cc1`, the 50% effective dose (ED50) in the data set with Cricetinae gen. sp. [1] worked out at 5 mg/kg/day. For `COc1ccc([C@@H]2[C@@H](CCCc3ccccc3)C(=O)N2c2ccc(OC)cc2)cc1` [SCH-48461], the Negation result in data set [15] was “Not Active”; in data set [16], “Not Active”; in [17], “Not Active”; in data set [10], -68%; in data set [11] it was -76%. The compound further showed an ED50 in the data set on Cricetinae gen. sp. [1] of 2.2 mg/kg/day. Consider `COc1ccc(N2C(=O)[C@H](CC[C@H](O)c3ccccc3)[C@H]2c2ccc(O)cc2)cc1`, for which it took a dose of 0.3 mg/kg/day to reach the 50% effect level in the data set on Cricetinae gen. sp. [1] (ED50). Take `O=C(CC[C@H]1C(=O)N(c2ccc(F)cc2)[C@@H]1c1ccc(OCc2ccccc2)cc1)c1ccc(F)cc1`: the Reduction in the data set with Cricetinae gen. sp. [18] is -96%. `COc1ccc(N2C(=O)[C@H](CCC(=O)c3ccccc3)[C@H]2c2ccc(O)cc2)cc1` displayed a median effective dose (ED50) in the data set with Cricetinae gen. sp. [1] of 3 mg/kg/day. In turn, `CC1CC[C@@]2(OC1)O[C@H]1C[C@H]3[C@@H]4CC[C@H]5C[C@@H](O[C@@H]6O[C@@H](CO)[C@@H](O[C@@H]7O[C@@H](COC(=O)Nc8ccccc8F)[C@@H](OC(=O)Nc8ccccc8F)[C@H](O)[C@@H]7O)[C@H](O)[C@@H]6O)CC[C@]5(C)[C@H]4CC(=O)[C@]3(C)[C@H]1[C@@H]2C` (some centres not stated) yielded an ED50 in the data set with Cricetinae gen. sp. [1] of 0.07 mg/kg/day.

`O=C(CC[C@H]1C(=O)N(c2ccc(F)cc2)[C@@H]1c1ccc(O)cc1)c1ccc(F)cc1` displayed a 50% effective dose (ED50) in the data set on Cricetinae gen. sp. [1] of 0.3 mg/kg/day. Regarding `CCC(CC(CC)c1ccc(C[N+](C)(C)C)cc1)c1ccccc1.[Cl-]` (configuration not stated), the “% reduction” value in the data set on Cricetinae gen. sp. [19] is on record as -96. Regarding `O=C1[C@H](C/C=C/c2ccc(F)cc2)[C@@H](c2ccc(O)cc2)N1c1ccc(F)cc1`, the 50% effect level in the data set with Cricetinae gen. sp. [1] (ED50) was put at a dose of 2.5 mg/kg/day. Same read-out and setting: the same measure for `COc1ccc(N2C(=O)[C@H](CC[C@@H](O)c3ccccc3)[C@H]2c2ccc(O)cc2)cc1`: 3 mg/kg/day. Take `COc1ccc([C@@H]2[C@@H](CCCc3ccccc3)C(=O)N2c2ccc(O)cc2)cc1`: the Reduction in the data set on Cricetinae gen. sp. [14] is recorded as -78%. For the compound `O=C1[C@H](CC[C@@H](O)c2ccc(F)cc2)[C@@H](c2ccc(O)cc2)N1c1ccc(F)cc1`, the ED50 in the data set on Cricetinae gen. sp. [1] is 0.8 mg/kg/day. The compound `O=C1[C@H](CCCc2ccc(F)cc2)[C@@H](c2ccc(O)cc2)N1c1ccc(F)cc1` displayed a median effective dose (ED50) in the data set on Cricetinae gen. sp. [1] of 2 mg/kg/day. `O=C1[C@H](CCCc2ccccc2)[C@@H](c2ccc(O)cc2)N1c1ccc(O)cc1`: in the data set on Cricetinae gen. sp. [14], the Reduction was -68%. Take `COc1ccc([C@@H]2[C@@H](CCCc3ccc(O)cc3)C(=O)N2c2ccc(OC)cc2)cc1`: the Reduction in the data set on Cricetinae gen. sp. [14] is on record as -16%.
